Data from ChEMBL document CHEMBL1124084, “Studies on scavengers of active oxygen species. 1. Synthesis and biological activity of 2-O-alkylascorbic acids” (J Med Chem, 1988).

How the values were obtained:
Rattus norvegicus [1] = organism: Rattus norvegicus; assay: Antilipid peroxidation was measured at 10e-5 M concentration; format: functional
Procedure, shortened: (§1)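 Rat brain lipid peroxidation: brains from male SD rats (12 weeks old), exsanguinated under pentobarbital anaesthesia, homogenized to 5% in phosphate buffer pH 7.4. Homogenate incubated with test drug at 37 °C for 1 h. Lipid peroxide quantified by the thiobarbituric acid method.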

[2] = Reducing activity determined by the use of stable radical alpha,alpha-di-phenyl-beta-picrylhydrazyl (DPPH); design: concentration or dose not given beside the values
Rattus norvegicus [3] = assay: Effect of AOS scavenger on premeture ventricular complexes PVCs, arrhythmias induced by ischemia-reperfusion in anesthetized rat, duration at 10 mg/kg; format: functional, Cardiac ventricle; details: 10 mg/kg
Rattus norvegicus [4] = assay: Effect of AOS scavenger on premeture ventricular complexes PVCs, arrhythmias induced by ischemia-reperfusion in anesthetized rat, duration at 1 mg/kg; format: functional, Cardiac ventricle
Rattus norvegicus [5] = assay: Effect of AOS scavenger on premeture ventricular complexes PVCs, arrhythmias induced by ischemia-reperfusion in anesthetized rat, duration at 3 mg/kg; format: functional, Cardiac ventricle
Rattus norvegicus [6] = assay: Effect of AOS scavenger on ventricular tachycardia (VT),arrhythmias induced by ischemia-reperfusion in anesthetized rat, duration at 10 mg/kg; format: functional, Cardiac ventricle; details: 10 mg/kg
Rattus norvegicus [7] = assay: Effect of AOS scavenger on ventricular tachycardia (VT),arrhythmias induced by ischemia-reperfusion in anesthetized rat, duration at 3 mg/kg; format: functional, Cardiac ventricle
Rattus norvegicus [8] = assay: Effect of AOS scavenger on ventricular tachycardia (VT),arrhythmias induced by ischemia-reperfusion in anesthetized rat duration at 1 mg/kg; format: functional, Cardiac ventricle
Rattus norvegicus [9] = assay: Effect of AOS scavenger on ventricular tachycardia (VT),arrhythmias induced by ischemia-reperfusion in anesthetized rat, frequency, times at 1 mg/kg; format: functional, Cardiac ventricle
Rattus norvegicus [10] = assay: Effect of AOS scavenger on ventricular tachycardia (VT),arrhythmias induced by ischemia-reperfusion in anesthetized rat, frequency, times at 3 mg/kg; format: functional, Cardiac ventricle
Rattus norvegicus [11] = assay: Effect of AOS scavenger on ventricular tachycardia (VT), arrhythmias induced by ischemia-reperfusion in anesthetized rat, frequency, timesat 10 mg/kg; format: functional, Cardiac ventricle
Rattus norvegicus [12] = assay: Effect of AOS scavenger on ventricular fibrillation (VF),arrhythmias induced by ischemia-reperfusion in anesthetized rat, duration at 1 mg/kg; format: functional, Cardiac ventricle
Rattus norvegicus [13] = assay: Effect of AOS scavenger on ventricular fibrillation (VF),arrhythmias induced by ischemia-reperfusion in anesthetized rat, duration at 3 mg/kg; format: functional, Cardiac ventricle
Rattus norvegicus [14] = assay: Effect of AOS scavenger on ventricular fibrillation (VF), arrhythmias induced by ischemia-reperfusion in anesthetized rat, frequency, times at 10 mg/kg; format: functional, Cardiac ventricle; details: 10 mg/kg
Rattus norvegicus [15] = assay: Effect of AOS scavenger on ventricular fibrillation (VF), arrhythmias induced by ischemia-reperfusion in anesthetized rat, frequency, times at 1 mg/kg; format: functional, Cardiac ventricle
Rattus norvegicus [16] = assay: Effect of AOS scavenger on ventricular fibrillation (VF), arrhythmias induced by ischemia-reperfusion in anesthetized rat, frequency, timesat 3 mg/kg; format: functional, Cardiac ventricle
Rattus norvegicus [17] = organism: Rattus norvegicus; assay: Inhibition of lipid peroxidation was determined with rat brain tissue homogenates; format: functional
Procedure, shortened: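 Brains excised from male SD rats (12 weeks), exsanguinated under pentobarbital anesthesia; 5% homogenate in phosphate buffer pH 7.4 incubated with test drug 1 h at 37 °C; lipid peroxide quantified by thiobarbituric acid method.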

Rattus norvegicus [18] = assay: Effect of AOS scavenger on ventricular fibrillation (VF),arrhythmias induced by ischemia-reperfusion in anesthetized rat, incidence at 10 mg/kg; 4/13; format: functional, Cardiac ventricle
Rattus norvegicus [19] = assay: Effect of AOS scavenger on ventricular fibrillation (VF),arrhythmias induced by ischemia-reperfusion in anesthetized rat, incidence at 1 mg/kg; 5/14; format: functional, Cardiac ventricle
Rattus norvegicus [20] = assay: Effect of AOS scavenger on ventricular fibrillation (VF),arrhythmias induced by ischemia-reperfusion in anesthetized rat, incidence at 3 mg/kg; 3/10; format: functional, Cardiac ventricle
Rattus norvegicus [21] = assay: Effect of AOS scavenger on ventricular tachycardia (VT),arrhythmias induced by ischemia-reperfusion in anesthetized rat, incidence at 10 mg/kg; 13/13; format: functional, Cardiac ventricle
Rattus norvegicus [22] = assay: Effect of AOS scavenger on ventricular tachycardia (VT),arrhythmias induced by ischemia-reperfusion in anesthetized rat, incidence at 3 mg/kg; 10/10; format: functional, Cardiac ventricle
Rattus norvegicus [23] = assay: Effect of AOS scavenger on ventricular fibrillation (VF),arrhythmias induced by ischemia-reperfusion in anesthetized rat, duration at 10 mg/kg; format: functional, Cardiac ventricle
Rattus norvegicus [24] = organism: Rattus norvegicus; assay: Antilipid peroxidation was determined; format: functional; procedure, shortened: as §1
Rattus norvegicus [25] = assay: Effect of AOS scavenger on ventricular tachycardia (VT), arrhythmias induced by ischemia-reperfusion in anesthetized rat, duration at 100 mg/kg; format: functional, Cardiac ventricle
Rattus norvegicus [26] = assay: Effect of AOS scavenger on ventricular fibrillation (VF), arrhythmias induced by ischemia-reperfusion in anesthetized rat, duration at 100 mg/kg; format: functional, Cardiac ventricle
Rattus norvegicus [27] = assay: Effect of AOS scavenger on ventricular fibrillation (VF), arrhythmias induced by ischemia-reperfusion in anesthetized rat, frequency, times at 100 mg/kg; format: functional, Cardiac ventricle
Rattus norvegicus [28] = assay: Effect of AOS scavenger on ventricular tachycardia (VT), arrhythmias induced by ischemia-reperfusion in anesthetized rat, frequency, times at 100 mg/kg; format: functional, Cardiac ventricle
Rattus norvegicus [29] = assay: Effect of AOS scavenger on ventricular fibrillation (VF), arrhythmias induced by ischemia-reperfusion in anesthetized rat, incidence at 100 mg/kg; 4/10; format: functional, Cardiac ventricle
Rattus norvegicus [30] = assay: Effect of AOS scavenger on ventricular tachycardia (VT), arrhythmias induced by ischemia-reperfusion in anesthetized rat, incidence at 100 mg/kg; 7/10; format: functional, Cardiac ventricle
Rattus norvegicus [31] = assay: Effect of AOS scavenger on premeture ventricular complexes PVCs, arrhythmias induced by ischemia-reperfusion in anesthetized rat, frequency per minute at 100 mg/kg

Q: Which Antilipid peroxidation (Rattus norvegicus [1]) does the source give for `CCCCCCCCOC1=C(O)OC(C(O)CO)C1=O` (centres undefined) here?
A: 1.6%

Q: What about the Reducing activity [2] of the same compound?
A: 93.9%

Q: Which Activity (Rattus norvegicus [3]) does the source give for `CCCCCCCCCCCCCCCCCCOC1=C(O)[C@@H](C(O)CO)OC1=O` (stereo in doubt; 5k) here?
A: 12 min

Q: And the Activity (Rattus norvegicus [4])?
A: 3.4 min

Q: And the Activity (Rattus norvegicus [5])?
A: <4.5 min

Q: What about the Duration (Rattus norvegicus [6]) of the same compound?
A: 12 s

Q: And the Duration (Rattus norvegicus [7])?
A: <6.9 s

Q: And the Duration (Rattus norvegicus [8])?
A: 11.4 s

Q: What about the Frequency (Rattus norvegicus [9]) of the same compound?
A: 4.3

Q: And the Frequency (Rattus norvegicus [10])?
A: 4

Q: And the Frequency (Rattus norvegicus [11])?
A: 5.2

Q: What about the Duration (Rattus norvegicus [12]) of the same compound?
A: <4.1 s

Q: What about the Duration (Rattus norvegicus [13]) of the same compound?
A: <1.5 s

Q: What about the Frequency (Rattus norvegicus [14]) of the same compound?
A: <0.5

Q: And the Frequency (Rattus norvegicus [15])?
A: <1.1

Q: What about the Frequency (Rattus norvegicus [16]) of the same compound?
A: <0.7

Q: And the IC50 (Rattus norvegicus [17])?
A: 4.3 µM

Q: And the Incidence (Rattus norvegicus [18])?
A: 4 N

Q: And the Incidence (Rattus norvegicus [19])?
A: 5

Q: What about the Incidence (Rattus norvegicus [20]) of the same compound?
A: 3 N

Q: What about the Incidence (Rattus norvegicus [21]) of the same compound?
A: 13 N

Q: And the Incidence (Rattus norvegicus [22])?
A: 10 N

Q: What about the Duration (Rattus norvegicus [23]) of the same compound?
A: 0.5 s

Q: What does the source list for `CCCCCCCCCCCCCCCCCCCCOC1=C(O)OC(C(O)CO)C1=O` (centres undefined)?
A: Antilipid peroxidation (Rattus norvegicus [24]): 75.8%; IC50 (Rattus norvegicus [17]): 4.7 µM; Reducing activity [2]: 95.3%

Q: For `CCCCCCCCCCCCCCCCCCOC1=C(O)[C@@H](C(O)CO)OC1=O` (stereo in doubt; 8), which Antilipid peroxidation (Rattus norvegicus [24]) is on record?
A: 44.7%

Q: For `CCCCCCCCCCCOC1=C(O)OC(C(O)CO)C1=O` (centres undefined), which Antilipid peroxidation (Rattus norvegicus [24]) is on record?
A: 43.4%

Q: And the IC50 (Rattus norvegicus [17])?
A: 13 µM

Q: What about the Reducing activity [2] of the same compound?
A: 94.6%

Q: With `CCCCCCCCCCCCCCCCCCOC1=C(O)OC(CCO)C1=O` (centres undefined) as the compound, how does the Antilipid peroxidation (Rattus norvegicus [24]) read?
A: 52%

Q: And the IC50 (Rattus norvegicus [17])?
A: 6.8 µM

Q: And the Reducing activity [2]?
A: 93.9%

Q: What does the source list for `CCCCCCCCCCCCOC1=C(O)OC(C(O)CO)C1=O` (centres undefined)?
A: Antilipid peroxidation (Rattus norvegicus [24]): 67.4%; IC50 (Rattus norvegicus [17]): 5.4 µM

Q: With `CCCCCCCCCCCCCCCCCCOC1=C(OC)C(C(O)CO)OC1=O` (centres undefined) as the compound, how does the Antilipid peroxidation (Rattus norvegicus [1]) read?
A: 12.5%

Q: With `OC[C@@H](O)[C@@H](O)[C@H](O)[C@H](O)CO` [MANNITOL] as the compound, how does the Duration (Rattus norvegicus [25]) read?
A: 7.7 s

Q: What about the Duration (Rattus norvegicus [26]) of the same compound?
A: 1.3 s

Q: And the Frequency (Rattus norvegicus [27])?
A: 0.8

Q: And the Frequency (Rattus norvegicus [28])?
A: 2.7

Q: And the Incidence (Rattus norvegicus [29])?
A: 4 N

Q: What about the Incidence (Rattus norvegicus [30]) of the same compound?
A: 7 N

Q: And the Activity (Rattus norvegicus [31])?
A: 4.8 min⁻¹

Q: Which Antilipid peroxidation (Rattus norvegicus [24]) does the source give for `CCCCCCCCCOC1=C(O)OC(C(O)CO)C1=O` (centres undefined) here?
A: 22.4%

Q: What about the IC50 (Rattus norvegicus [17]) of the same compound?
A: 27 µM

Q: Which results are given for `CCCCCCCCCCCCCCCCCCOC1=C(O)OC(C(O)COC(C)=O)C1=O` (centres undefined)?
A: Antilipid peroxidation (Rattus norvegicus [1]): 76.3%; IC50 (Rattus norvegicus [17]): 4.2 µM

Q: With `CCCCCCCCCCCCCCCCCCOC1=C(O)O/C(=C\CO)C1=O` as the compound, how does the Antilipid peroxidation (Rattus norvegicus [1]) read?
A: 53.5%

Q: And the IC50 (Rattus norvegicus [17])?
A: 8.5 µM
